Assay [1] is described as follows: reducers of endogenous Her2 protein level, primary screen, SKBR3 breast tumor cells, AlphaScreen, ATP viability (AID 461;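 active = Her2 level under about 52% in both replicate screens, with viability over 70% of control, limit read from the data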;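 for Her2 level: lower value means less Her2 protein in the cells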;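 for viability: percent of carrier control wells set as 100% viability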). The settings on record: 18-24 h, measured here: SKBR3 viability, ATP luminescence, at 10 µM. Background: Bead proximity is the source of the signal in Alpha formats.
Assay [2] deals with Receptor tyrosine-protein kinase erbB-2 (Homo sapiens) (UniProt P04626). The description is as above. The following applies: 18-24 h, at 10 µM, stronger effect = lower value.
Sequence of Receptor tyrosine-protein kinase erbB-2 (Homo sapiens) (P04626 whole entry, looked up): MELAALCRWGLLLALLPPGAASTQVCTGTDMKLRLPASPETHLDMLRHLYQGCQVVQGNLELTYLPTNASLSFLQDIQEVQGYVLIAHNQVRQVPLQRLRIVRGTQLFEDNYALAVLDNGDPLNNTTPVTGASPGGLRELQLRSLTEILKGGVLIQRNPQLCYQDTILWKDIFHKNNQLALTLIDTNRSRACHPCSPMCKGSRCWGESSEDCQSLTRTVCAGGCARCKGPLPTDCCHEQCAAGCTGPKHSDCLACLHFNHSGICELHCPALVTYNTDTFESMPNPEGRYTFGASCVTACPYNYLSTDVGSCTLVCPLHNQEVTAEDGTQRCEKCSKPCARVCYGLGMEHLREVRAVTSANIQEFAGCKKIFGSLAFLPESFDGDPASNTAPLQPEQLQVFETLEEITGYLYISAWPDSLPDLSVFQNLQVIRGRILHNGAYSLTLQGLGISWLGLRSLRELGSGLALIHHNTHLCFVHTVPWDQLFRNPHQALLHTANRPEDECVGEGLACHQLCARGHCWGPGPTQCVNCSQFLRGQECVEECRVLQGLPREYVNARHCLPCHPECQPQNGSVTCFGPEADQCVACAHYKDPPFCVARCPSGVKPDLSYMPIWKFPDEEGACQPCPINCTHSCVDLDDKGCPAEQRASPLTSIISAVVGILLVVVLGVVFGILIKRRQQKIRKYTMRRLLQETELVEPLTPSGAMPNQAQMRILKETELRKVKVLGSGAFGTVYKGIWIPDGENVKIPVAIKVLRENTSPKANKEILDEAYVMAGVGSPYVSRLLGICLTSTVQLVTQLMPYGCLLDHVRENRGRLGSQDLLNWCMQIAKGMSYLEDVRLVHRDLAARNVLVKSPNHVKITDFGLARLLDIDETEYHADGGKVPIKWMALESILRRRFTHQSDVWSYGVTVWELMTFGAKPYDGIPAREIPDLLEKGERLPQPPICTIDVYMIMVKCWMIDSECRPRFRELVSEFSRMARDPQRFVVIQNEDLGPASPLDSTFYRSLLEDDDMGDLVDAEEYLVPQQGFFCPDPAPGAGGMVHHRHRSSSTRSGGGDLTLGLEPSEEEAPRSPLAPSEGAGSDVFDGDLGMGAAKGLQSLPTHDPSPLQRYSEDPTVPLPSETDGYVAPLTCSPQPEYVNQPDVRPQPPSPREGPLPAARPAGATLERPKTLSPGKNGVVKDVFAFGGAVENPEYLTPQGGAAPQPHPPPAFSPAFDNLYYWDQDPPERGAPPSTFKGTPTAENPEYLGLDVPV
Assay [3] can be described thus: SK-BR-3 cell growth inhibitors, pilot screen, 24 h, human (AID 572;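 active = viability at or below 10% of carrier control in both of two separate runs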;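 note: compound exposure lasted between 18 and 24 h rather than exactly 24 h; 100% = carrier-treated control wells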). The settings on record: SK-BR-3 viability, CellTiter-Glo luminescence, at 10 µM, stronger effect = lower value. In general terms: ATP-based viability assays read luminescence as a measure of living cells.
Assay [4] in a line: HUVEC growth inhibition – cell-based, human, primary screen (AID 575;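 active = viability at or below 30% in both replicate assays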;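 note: 100% = median of untreated cell wells with 0.1% DMSO on each plate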). The settings on record: HUVEC proliferation, CellTiter-Glo luminescence, 72 h; at 10 µM; stronger effect = lower value. Summed up:
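material = primary HUVEC, no more than 12 passages | input = 1250 cells per well | controls = vehicle and MePR control wells | measured by = CTG luminescence | times = 72 h compound incubation | format = collagen-coated 384-well format | read-out = % viability vs DMSO wells | doses = single 10 µM dose, 0.1% DMSO, from 5x medium stock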

The nature of assay [5]: growth inhibitors of H69AR lung tumor, primary screen, human, duplicate replicates (AID 580).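 Note: 100% = mean luminescence of untreated wells and 0% = no signal.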 The following applies: H69AR lung tumor cells viability, ATP luminescence, 72 h; at 10 µM; stronger effect = lower value.
Assay [6] is described as follows: reversal of MRP1-mediated doxorubicin resistance, pilot screen, H69AR cells, doxorubicin co-treatment (AID 601;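 active = viability loss from added drug above about 55%, and viability with drug at most 40%, in both replicates, limit read from the data, passing the limit was not always enough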). The following applies: CellTiter-Glo, 72 h, at 10 µM; for differential viability (reversal): stronger effect = higher value.
Assay [7] in a line: 384-well plate pilot, post-Golgi transport modulator project, inhibition of yeast transport mutant growth (AID 636; in the data active = inhibition above about 31%). The settings on record: absorbance 615 nm, about 18 h, stronger effect = higher value.
A short description of assay [8]: growth suppression of yeast trafficking mutant, preliminary HTS, modulators of trafficking downstream of Golgi apparatus project, 1536-format plate, OD 615 nm (AID 637; in the data active = inhibition above about 30%). The following applies: yeast transport mutant growth, absorbance 615 nm, 18 h; stronger effect = higher value.
Where [9] appears, read: H69AR cells + 2 uM doxorubicin, measured here: viability with 2 uM doxorubicin, stronger effect = lower value.
Setting [10] is: H69AR cells, compound alone cytotoxicity.

Active and inactive are the calls of the source.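 Rule for the calls, unless noted: active = viability at or under a set limit in both replicates, limit being median viability minus 3 SD (cut at about 48% in these data, passing the limit was not always enough); inconclusive = at or under the limit in just one replicate; inactive = at or above the limit in both replicates.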

In general, viability refers to a read-out of living cells in per cent, often relative to untreated cells. A word on the inhibition: it is the change of the read-out against control, counted positive when it falls. As for `C#CCNc1c(C)c(C)nc2ncnn12`, the viability is 104% in assay [1]; 104% (inactive) in assay [3]; 126% (inactive) in assay [4]; 104% (inactive) in assay [5]; 85.3% in assay [6] (setting [9]); 104% in assay [6] (setting [10]). Besides, the Her2 level in assay [2] was 97% (inactive). The differential viability (reversal) in assay [6] (H69AR cells + 2 uM doxorubicin) was 18.7% (inactive). In addition, the inhibition in assay [7] is -5.07% (inactive); in assay [8] it was 11.5% (inactive).
As for `O=C(CCC(=O)N(c1cccc(F)c1)C(C(=O)NC1CCCC1)c1ccncc1)Nc1cccnc1` (stereo not given), the viability in assay [1] was 100%; in assay [3], 100% (inactive); in assay [4] it was 97.1% (inactive); in assay [5], 91.7% (inactive); in assay [6] (setting [9]), 95.8%; in assay [6] (setting [10]), 91.7%. Besides, in assay [2], the Her2 level is 95.5% (inactive). Also, the differential viability (reversal) in assay [6] (H69AR cells + 2 uM doxorubicin) is -4.02% (inactive). Moreover, the inhibition is -0.8% (inactive) in assay [7] and 2.74% (inactive) in assay [8].
Regarding `CCOC(=O)C1=C(O)C(=O)N(c2ccc(S(N)(=O)=O)cc2)C1c1ccccc1` (stereo not given), the viability in assay [1] was 97.5%; in assay [3], 97.5% (inactive); in assay [4] it was 96.7% (inactive); in assay [5], 96.7% (inactive); in assay [6] (setting [9]), 95.2%; in assay [6] (setting [10]) it was 96.7%. The Her2 level in assay [2] is 110% (inactive). Further, the differential viability (reversal) in assay [6] (H69AR cells + 2 uM doxorubicin) was 1.46% (inactive). Besides, the inhibition in assay [7] was -6.53% (inactive); in assay [8] it was -6.23% (inactive).
In the case of `Cc1ccc(C2N(c3ccc(Cl)c(Cl)c3)C(=O)C3CCCN32)o1` (stereo not given), the viability was 99% in assay [1]; 99% (inactive) in assay [3]; 78.7% (inactive) in assay [4]; 96.2% (inactive) in assay [5]; 89.4% in assay [6] (setting [9]); 96.2% in assay [6] (setting [10]). For the same compound, the Her2 level in assay [2] is 82.5% (inactive). In addition, the differential viability (reversal) in assay [6] (H69AR cells + 2 uM doxorubicin) is 6.78% (inactive). Further, the figures for the inhibition in assay [7] and in assay [8] were -1.45% (inactive) and 0.32% (inactive), respectively.
For `CC(C)C(=O)Nc1nnc(CCc2nnc(NC(=O)C(C)C)s2)s1`, the viability is 99% in assay [1]; 99% (inactive) in assay [3]; 106% (inactive) in assay [4]; 93.6% (inactive) in assay [5]; 91.3% in assay [6] (setting [9]); 93.6% in assay [6] (setting [10]). Besides, the Her2 level in assay [2] is 97% (inactive). The differential viability (reversal) in assay [6] (H69AR cells + 2 uM doxorubicin) is 2.27% (inactive). Further, the inhibition in assay [7] is -4.61% (inactive); in assay [8] it was 0.16% (inactive).
Turning to `Cc1nc2ccc(CCO)cc2s1`, the viability in assay [1] is 97.5%; in assay [3], 97.5% (inactive); in assay [4], 102% (inactive); in assay [5] it was 93.9% (inactive); in assay [6] (setting [9]), 94.8%; in assay [6] (setting [10]) it was 93.9%. The Her2 level in assay [2] is 95.5% (inactive). The differential viability (reversal) in assay [6] (H69AR cells + 2 uM doxorubicin) is -0.945% (inactive). Moreover, the inhibition was -5.89% (inactive) in assay [7] and 0.79% (inactive) in assay [8].
Take `Cc1ccnc(SCCn2c(N3CCCCC3)nc3c2c(=O)n(C)c(=O)n3C)n1`: the viability is 76.5% in assay [1]; 76.5% (inactive) in assay [3]; 93.9% (inactive) in assay [4]; 91.2% (inactive) in assay [5]; 88.2% in assay [6] (setting [9]); 91.2% in assay [6] (setting [10]). For the same compound, the Her2 level in assay [2] is 88.5% (inactive). The differential viability (reversal) in assay [6] (H69AR cells + 2 uM doxorubicin) is 3% (inactive). For the same compound, the figures for the inhibition in assay [7] and in assay [8] were -5.66% (inactive) and -3% (inactive), respectively.
On to `Cc1cccc(NC(=O)Cn2c(=O)n(C)c3ccccc32)c1`, for which the viability in assay [1] is 100%; in assay [3], 100% (inactive); in assay [4] it was 100% (inactive); in assay [5], 102% (inactive); in assay [6] (setting [9]) it was 92.9%; in assay [6] (setting [10]) it was 102%. Also, in assay [2], the Her2 level is 90.5% (inactive). For the same compound, in assay [6] (H69AR cells + 2 uM doxorubicin), the differential viability (reversal) was 9.13% (inactive). For the same compound, the inhibition was -3.33% (inactive) in assay [7] and -2.7% (inactive) in assay [8].
With `CC1N=C2c3ccccc3N=C(SCc3cc(=O)n4cc(Cl)ccc4n3)N2C1=O` (stereo not given), the viability was 78.5% in assay [1]; 78.5% (inactive) in assay [3]; 79.4% (inactive) in assay [4]; 76.1% (inactive) in assay [5]; 85.6% in assay [6] (setting [9]); 76.1% in assay [6] (setting [10]). Further, the Her2 level in assay [2] was 92.5% (inactive). For the same compound, the differential viability (reversal) in assay [6] (H69AR cells + 2 uM doxorubicin) is -9.46% (inactive). For the same compound, the values for the inhibition in assay [7] and in assay [8] were -4.87% (inactive) and -0.48% (inactive), respectively.
For the compound `COc1ccc(Nc2nc(OC)nc(N3CCN(c4ccc(OC)cc4)CC3)n2)cc1`, the viability was 123% in assay [1]; 123% (inactive) in assay [3]; 66.7% (inactive) in assay [4]; 71.3% (inactive) in assay [5]; 77% in assay [6] (setting [9]); 71.3% in assay [6] (setting [10]). Moreover, in assay [2], the Her2 level is 98% (inactive). The differential viability (reversal) in assay [6] (H69AR cells + 2 uM doxorubicin) is -5.71% (inactive). The inhibition is -6.27% (inactive) in assay [7] and -3.06% (inactive) in assay [8].
In the case of `Nn1c(SCC(=O)Nc2ccc(Oc3ccccc3)cc2)nnc1C1CC1`, the viability in assay [1] was 98.5%; in assay [3], 98.5% (inactive); in assay [4] it was 69.1% (inactive); in assay [5], 75.7% (inactive); in assay [6] (setting [9]), 85.4%; in assay [6] (setting [10]) it was 75.7%. In assay [2], the Her2 level is 100% (inactive). Moreover, the differential viability (reversal) in assay [6] (H69AR cells + 2 uM doxorubicin) was -9.75% (inactive). The inhibition in assay [7] is -5.6% (inactive); in assay [8] it was -12.1% (inactive).
Regarding `N#CC(C(=O)c1ccco1)c1ccccn1` (stereo not given), the viability in assay [1] was 106%; in assay [3] it was 106% (inactive); in assay [4], 98.1% (inactive); in assay [5], 86.1% (inactive); in assay [6] (setting [9]) it was 81.9%; in assay [6] (setting [10]), 86.1%. In addition, in assay [2], the Her2 level was 81% (inactive). In addition, the differential viability (reversal) in assay [6] (H69AR cells + 2 uM doxorubicin) is 4.21% (inactive). Moreover, the figures for the inhibition in assay [7] and in assay [8] were -7.37% (inactive) and 0.67% (inactive), respectively.
For the compound `CN(C(=O)c1ccno1)c1nnc(-c2cnccn2)s1`, the viability in assay [1] was 107%; in assay [3], 107% (inactive); in assay [4] it was 108% (inactive); in assay [5] it was 103% (inactive); in assay [6] (setting [9]) it was 95.9%; in assay [6] (setting [10]), 103%. In assay [2], the Her2 level is 102% (inactive). Also, the differential viability (reversal) in assay [6] (H69AR cells + 2 uM doxorubicin) is 6.98% (inactive). In addition, the inhibition in assay [7] is -6.22% (inactive); in assay [8] it was 1.83% (inactive).
As for `COC(=O)CCn1nnc(-c2cccs2)n1`, the viability is 99.5% in assay [1]; 99.5% (inactive) in assay [3]; 101% (inactive) in assay [4]; 103% (inactive) in assay [5]; 97.4% in assay [6] (setting [9]); 103% in assay [6] (setting [10]). Moreover, the Her2 level in assay [2] is 126% (inactive). In addition, in assay [6] (H69AR cells + 2 uM doxorubicin), the differential viability (reversal) was 5.5% (inactive). For the same compound, the inhibition is 3.73% (inactive) in assay [7] and 4.1% (inactive) in assay [8].
On to `CN(C)C(=O)N1CCC(C(=O)NC2CCCCCCC2)CC1`, for which the viability in assay [1] is 90%; in assay [3], 90% (inactive); in assay [4], 105% (inactive); in assay [5], 92.9% (inactive); in assay [6] (setting [9]), 94.8%; in assay [6] (setting [10]), 92.9%. Also, in assay [2], the Her2 level was 112% (inactive). Besides, the differential viability (reversal) in assay [6] (H69AR cells + 2 uM doxorubicin) was -1.97% (inactive). The inhibition in assay [7] was -3.21% (inactive); in assay [8], 7% (inactive).
As to `CCn1cc(C(=O)N2CCCC2)c(=O)c2cc(S(=O)(=O)N3CCOCC3)ccc21`, the viability was 116% in assay [1]; 116% (inactive) in assay [3]; 92.2% (inactive) in assay [4]; 99.5% (inactive) in assay [5]; 98.3% in assay [6] (setting [9]); 99.5% in assay [6] (setting [10]). Also, the Her2 level in assay [2] is 99% (inactive). Moreover, in assay [6] (H69AR cells + 2 uM doxorubicin), the differential viability (reversal) is 1.21% (inactive). The inhibition in assay [7] was -5.92% (inactive); in assay [8], -6.51% (inactive).
